Activity calls are given as the source filed them. The rule behind the calls is not given here.
Assays:
[1] = Hemolytic activity against human RBC incubated for 1 hr by microplate reader analysis; type: toxicity, cell-based, Erythrocyte; conditions: red blood cells (erythrocytes)
Method in brief: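 Human red blood cells exposed to peptides up to 50 μM; hemolysis measured, IC50 derived where reached.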

SUD4 = assay: Anti-cancer activity against human SU-DHL-4 cells incubated for 24 hrs by WST assay; type: functional, cell-based; conditions: SU-DHL-4, 24 h
Staphylococcus carnosus = assay: Antimicrobial activity against Staphylococcus carnosus CCM 4838T incubated for 24 hrs by broth microdilution assay; type: functional
Staphylococcus aureus [2] = assay: Antimicrobial activity against Staphylococcus aureus NE163 harboring single transposon insertion mutation in aureolysin at 30 uM incubated for 18 hrs relative to control; type: functional
Method in brief: (§1)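 CA-MRSA USA300 LAC derivative JE2 and single transposon insertion mutants derived from JE2, each lacking an extracellular protease gene, were exposed to peptides up to 30 μM. The read-out was percent growth inhibition. Peptides were dissolved in PBS, and tests were run in triplicate.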

Staphylococcus aureus [3] = assay: Antimicrobial activity against Staphylococcus aureus NE1506 harboring single transposon insertion mutation in V8 protease at 30 uM incubated for 18 hrs relative to control; type: functional; method in brief: as §1
Staphylococcus aureus [4] = assay: Antimicrobial activity against Staphylococcus aureus NE934 harboring single transposon insertion mutation in staphopain B at 30 uM incubated for 18 hrs relative to control; type: functional; method in brief: as §1
Escherichia coli [5] = assay: Antimicrobial activity against Escherichia coli TOP10 incubated for 24 hrs by broth microdilution assay; type: functional
Staphylococcus aureus [6] = assay: Antimicrobial activity against Staphylococcus aureus NE1740 harboring single transposon insertion mutation in staphopain A at 30 uM incubated for 18 hrs relative to control; type: functional; method in brief: as §1
[7] = Toxicity in neutropenic CD-1 mouse deep thigh infection model infected with Acinetobacter baumannii ATCC 19606 assessed as body weight change at 0.18 mg/kg, ip measured after 4 days; type: organism-based; conditions: in vivo, 96 h, time 4 day
Method in brief: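 Neutropenic mice infected intramuscularly in the right thigh with 10⁶ cells per mL of A. baumannii ATCC 19606. […] Body weight monitored for toxicity. Euthanasia 4 days post-infection (day 8). n = 6 per group, from three inocula.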

Acinetobacter baumannii [8] = assay: Depolarization of cytoplasmic membrane in Acinetobacter baumannii ATCC 19606 at MIC measured for 45 mins by DiSC3-(5) dye based assay; type: functional, organism-based
Method in brief: (§2)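 Bacteria loaded with membrane-potential dye DiSC3-(5), then treated with peptide at its MIC for the respective strain; depolarization read as rise in dye fluorescence; polymyxin B and levofloxacin as reference antibiotics.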

Acinetobacter baumannii [9] = assay: Induction of outer membrane permeabilization in Acinetobacter baumannii ATCC 19606 measured for 20 mins by NPN uptake assay; type: functional, organism-based
Escherichia coli [10] = assay: Depolarization of cytoplasmic membrane in Escherichia coli ATCC 11775 at MIC measured for 45 mins by DiSC3-(5) dye based assay; type: functional, organism-based; method in brief: as §2
Enterococcus faecium = assay: Depolarization of cytoplasmic membrane in Enterococcus faecium ATCC 700221 at MIC measured for 45 mins by DiSC3-(5) dye based assay; type: functional, organism-based; method in brief: as §2
[11] = Toxicity against reconstructed human skin model assessed as tissue viability at 50 uM incubated for 1 hr followed by compound washout measured after 42 hrs by MTT assay; type: tissue-based, Skin of body; conditions: read-out: Activity
Method in brief: (§3)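 Reconstructed human epidermis with stratum corneum, per OECD TG 439 skin irritation guideline. Tissues exposed 1 h to peptide at 50 μM, then 42 h post-treatment incubation. Viability read by MTT. Controls were SDS and melittin.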

Klebsiella pneumoniae [12] = assay: Induction of outer membrane permeabilization in Klebsiella pneumoniae ATCC 13883 measured for 20 mins by NPN uptake assay; type: functional, organism-based
Method in brief: (§4)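 Outer-membrane permeabilization of Gram-negative bacteria read as rise in fluorescence of the lipophilic dye NPN, which enters only when outer-membrane integrity is compromised. Peptides applied at their MIC against the respective strain; polymyxin B and levofloxacin as reference antibiotics. Triplicates.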

[13] = Toxicity against reconstructed human skin model assessed as irritation at 50 uM incubated for 1 hr followed by compound washout measured after 42 hrs by MTT assay; type: tissue-based, Skin of body; method in brief: as §3
Pseudomonas aeruginosa [14] = assay: Induction of outer membrane permeabilization in Pseudomonas aeruginosa PAO1 measured for 20 mins by NPN uptake assay; type: functional, organism-based; method in brief: as §4
Pseudomonas aeruginosa [15] = assay: Depolarization of cytoplasmic membrane in Pseudomonas aeruginosa PAO1 at MIC measured for 45 mins by DiSC3-(5) dye based assay; type: functional, organism-based; method in brief: as §2
Acinetobacter baumannii [16] = assay: Anti-infective activity against Acinetobacter baumannii ATCC 19606 infected in neutropenic CD-1 mouse deep thigh infection model assessed as reduction in bacterial load at 0.18 mg/kg, ip measured after 4 days; type: functional, organism-based; conditions: time 4.0 day
Method in brief: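 Neutropenic mice infected intramuscularly in right thigh with 10⁶ cells per mL A. baumannii ATCC 19606; single intraperitoneal peptide dose at 10× MIC; bacterial load determined 4 days after treatment (euthanized day 8); n = 6 per group from three inocula; one-way ANOVA with Dunnett's test versus untreated.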

Staphylococcus aureus [17] = assay: Depolarization of cytoplasmic membrane in Staphylococcus aureus ATCC 12600 at MIC measured for 45 mins by DiSC3-(5) dye based assay; type: functional, organism-based; method in brief: as §2
Escherichia coli [18] = assay: Induction of outer membrane permeabilization in Escherichia coli ATCC 11775 measured for 20 mins by NPN uptake assay; type: functional, organism-based
Klebsiella pneumoniae [19] = assay: Depolarization of cytoplasmic membrane in Klebsiella pneumoniae ATCC 13883 at MIC measured for 45 mins by DiSC3-(5) dye based assay; type: functional, organism-based; method in brief: as §2
[20] = Stability in human serum assessed as half life at 10 mg/ml by UPLC-MS analysis; type: ADME, cell-free
Method in brief: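 Peptides dissolved in PBS and incubated in 25% human serum. Intact peptide remaining followed over time to at least 6 h; half-life taken as time to 50% stability.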

With CC1(C)S[C@@H]2[C@H](NC(=O)[C@H](N)c3ccccc3)C(=O)N2[C@H]1C(=O)O [AMPICILLIN] the IC50 at 1 h [1] was 900 nM.

With CC[C@H](C)[C@H](NC(=O)CN)C(=O)NCC(=O)N[C@@H](C)C(=O)N[C@H](C(=O)N[C@@H](CC(C)C)C(=O)N[C@@H](CCCCN)C(=O)N[C@H](C(=O)N[C@@H](CC(C)C)C(=O)N[C@H](C(=O)N[C@H](C(=O)NCC(=O)N[C@@H](CC(C)C)C(=O)N1CCC[C@H]1C(=O)N[C@@H](C)C(=O)N[C@@H](CC(C)C)C(=O)N[C@H](C(=O)N[C@@H](CO)C(=O)N[C@@H](Cc1c[nH]c2ccccc12)C(=O)N[C@H](C(=O)N[C@@H](CCCCN)C(=O)N[C@@H](CCCNC(=N)N)C(=O)N[C@@H](CCCCN)C(=O)N[C@@H](CCCNC(=N)N)C(=O)N[C@@H](CCC(N)=O)C(=O)N[C@@H](CCC(N)=O)C(N)=O)[C@@H](C)CC)[C@@H](C)CC)[C@@H](C)O)[C@@H](C)O)C(C)C)C(C)C [MELITTIN] the IC50 (SUD4) was at most 5000 nM.

Work on H-KKKKAKKAAKKAFQFANQADNQAQDAKQNK-NH2 yielded an MIC (Staphylococcus carnosus) of over 50 µM, an inhibition at 30 µM (Staphylococcus aureus [2]) of under 45% and an inhibition at 30 µM (Staphylococcus aureus [3]) of under 45%. It also gave an inhibition at 30 µM (Staphylococcus aureus [4]) of under 45%, an MIC (Escherichia coli [5]) of over 50 µM and an inhibition at 30 µM (Staphylococcus aureus [6]) of under 45%.

In the case of H-KKKKIKKIIKKIFQFINQIDNQIQDIKQNK-NH2, the MIC (Staphylococcus carnosus) is reported as over 50 µM, the inhibition at 30 µM (Staphylococcus aureus [2]) is reported as under 45% and the inhibition at 30 µM (Staphylococcus aureus [3]) is reported as under 45%. For the same compound, the inhibition at 30 µM (Staphylococcus aureus [4]) was under 45% and the inhibition at 30 µM (Staphylococcus aureus [6]) was under 45%.

For H-KKKKKLKKILKKLFQFINQLDNQLQDIKKKKK-OH, the inhibition at 30 µM (Staphylococcus aureus [2]) was under 45%, the Activity [7] was “Non-Toxic” and the IC50 at 1 h [1] was over 50000 nM. For the same compound, the Activity (Acinetobacter baumannii [8]) was “Active”, the Activity (Acinetobacter baumannii [9]) was “inactive” and the Activity (Escherichia coli [10]) was “Active”. For the same compound, the Activity (Enterococcus faecium) was “Active”, the inhibition at 30 µM (Staphylococcus aureus [3]) was under 45% and the viability at 1 h, 50 µM [11] was 100%. The Activity (Klebsiella pneumoniae [12]) was “Active”, the inhibition at 30 µM (Staphylococcus aureus [4]) was under 45% and the Activity [13] was “Non-Toxic”. For the same compound, the Activity (Pseudomonas aeruginosa [14]) was “Active”, the Activity (Pseudomonas aeruginosa [15]) was “Active” and the Activity (Acinetobacter baumannii [16]) was “inactive”. The Activity (Staphylococcus aureus [17]) was “Active”, the Activity (Escherichia coli [18]) was “Active” and the inhibition at 30 µM (Staphylococcus aureus [6]) was under 45%. For the same compound, the Activity (Klebsiella pneumoniae [19]) was “Active” and the half-life at 10 mg/ml [20] was over 6 h.

— ChEMBL document CHEMBL5576140, “Computational Design of Pore-Forming Peptides with Potent Antimicrobial and Anticancer Activities” (J Med Chem, 2024)
